TAAR1 antagonist = human TAAR1 antagonism; Q96RJ0; 360,000 compounds, 1.5% hits; inhibition, % at 3 µM; CHO RD-HGA16 TAAR1, Fluo-8 calcium fluorescence, antagonist;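 active = inhibition above a per-plate cutoff, the mean inhibition of test compounds on that plate plus 3 SD, cut at about 49% in these data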;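 also: 0% = DMSO plus EC80 beta-PEA response and 100% = DMSO alone without agonist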
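System: CHO RD-HGA16 cells bearing hTAAR1. Reagent: EC80 β-phenethylamine stimulus. Schedule: seeding 17-24 h prior, 75-min 37 °C, 30-min RT dye loading. Signal: Fluo-8 intracellular calcium dye fluorescence, real-time kinetic reads. Read-out: % inhibition from peak post-agonist over basal fluorescence ratio. Benchmarks: vehicle wells and EC80 agonist wells. Replicates: n of 1.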
CHO parental Ca = signal in parental CHO cells, OX1R antagonist counter-screen | parental CHO-K1, ATP-induced calcium, Fluo-8 fluorescence | 330,000 compounds, 0.63% hits | inhibition, % at 5.6 µM | AID 463079;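 active = inhibition above that plate's mean sample inhibition plus 3 SD, cut at about 26% in these data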;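 also: 0% = ATP-challenged DMSO wells and 100% = DMSO wells without ATP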
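Assay system: parental CHO cells; Read-out basis: percent inhibition of ATP-evoked calcium rise, normalized to controls; Benchmarks: ATP and no-ATP DMSO wells; Compound dosing: single nominal dose of 5.6 µM per compound; Signal: Fluo-8 calcium dye fluorescence; Also added: ATP as calcium-mobilizing challenge; Repeats: singlicate.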
TAAR1 agonist = human TAAR1 agonism | 360,000 compounds, 0.99% hits | activation, % at 3 µM | AID 624467 | Q96RJ0 | CHO RD-HGA16 TAAR1, Fluo-8 calcium fluorescence; vehicle wells 0%, saturating PEA agonist 100%;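 active = activation above the mean activation of all test compounds in the run plus 3 SD, cut at about 38% in these data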
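Assay system – CHO-derived RD-HGA16 cells with stable Gα16 and human TAAR1 · Compound dosing – one-point dosing at 3 µM (nominal) · Incubation – 17-24 h seeding, 75 min 37 °C dye, 30 min RT · Measured by – kinetic Fluo-8 calcium fluorescence · Control set – DMSO vehicle as 0%, PEA at EC100 as 100% · Repeats – single well for each compound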
OX1R antag-1 = blocks the human orexin 1 receptor; OX1R-expressing cells, FRET antagonist read-out; inhibition, % at 6.6 µM; 330,000 compounds, 1.8% hits; AID 485270; in the data active = inhibition mostly above about 38%, no sharp cut-off; inactive = mostly below about 40%;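 also: 0% = agonist challenge alone and 100% = reference antagonist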
Target sequence (O43613 whole entry, looked up): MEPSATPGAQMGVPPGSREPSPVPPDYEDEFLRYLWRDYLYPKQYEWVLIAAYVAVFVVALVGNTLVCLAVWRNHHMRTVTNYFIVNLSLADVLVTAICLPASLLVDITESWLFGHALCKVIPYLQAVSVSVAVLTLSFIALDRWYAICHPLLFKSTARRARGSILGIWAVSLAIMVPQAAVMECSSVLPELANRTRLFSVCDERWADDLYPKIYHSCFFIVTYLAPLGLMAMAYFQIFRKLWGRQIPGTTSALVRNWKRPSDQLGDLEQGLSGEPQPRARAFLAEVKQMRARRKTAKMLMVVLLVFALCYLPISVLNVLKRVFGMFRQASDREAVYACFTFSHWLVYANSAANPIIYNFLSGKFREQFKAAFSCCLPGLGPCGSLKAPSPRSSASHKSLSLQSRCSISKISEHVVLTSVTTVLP
OX1R antag-2 = antagonists of human orexin 1 receptor | AID 434989 | inhibition, % at 5 µM | CHO/OX1R cells, Fluo-8 calcium fluorescence, orexin A | 330,000 compounds, 0.43% hits | O43613;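 active = inhibition above its plate's threshold, mean inhibition of all tested compounds on the plate plus 3 SD, cut at about 37% in these data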;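 also: 0% = orexin A challenge wells and 100% = SB-334867-A antagonist wells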
* = called active by the depositor; / = no result shown. Shown are actives, neighbours in structure and some others; about 3.9% of the full set was active somewhere.

SMILES	TAAR1 antagonist	CHO parental Ca	TAAR1 agonist	OX1R antag-1	OX1R antag-2
S=C(Nc1ccc(Br)cc1Cl)N1CCN(c2ccccn2)CC1	11	-9	1	16	-14
C[C@H](NC(=O)OCc1ccccc1)C(=O)N[C@@H](Cc1c[nH]c2ccccc12)C(=O)O	17	-4	1	13	-18
CC(NC(=O)/C(C#N)=C/c1ccc(Cl)c([N+](=O)[O-])c1)c1ccccc1 (centres undefined)	21	-10	39*	28	-28
COc1ccc(CCNC(=O)C2CC(c3ccc([N+](=O)[O-])cc3)=NO2)cc1 (centres undefined)	-4	-8	1	32	-23
O=C(Nc1ccc(Cl)c(C(F)(F)F)c1)NC1CC2CCCC(C1)N2Cc1ccccc1 (centres undefined)	-6	37*	32	3	12
CC(C)NCc1cc(Br)ccc1OCc1ccccc1	15	-14	43*	9	-30
CCCOC(=O)c1ccc(Oc2cn[nH]c2-c2ccc(OCC(=O)NN)cc2O)cc1	4	-27	6	-2	-14
Cc1cc2c3c(c1)C1(SCC(=O)N1c1ccc(F)cc1)C(=O)N3C(C)(C)CC2C (centres undefined)	9	10	48*	5	18
O=C(c1ccccc1Nc1ccc(SC(F)F)cc1)N1CCCCC1	9	-16	2	10	-30
COc1ccc(C=NNc2nc3ccccc3s2)cc1	6	/	9	/	/
CCn1c(SCc2nc(-c3ccccc3)no2)nc2ccccc21	-13	-10	4	54*	1
CCOC(=O)c1nn(-c2ccc(Cl)cc2)c(=O)c(C#N)c1C	1	11	2	50*	-13
CCSc1nc2ccccc2n1C(=O)/C=C\c1ccc(OC)c(OC)c1	24	-17	8	14	-20
Cc1ccc(CNC(=O)COC(=O)c2cc3c(s2)CCC(C)C3)cc1 (centres undefined)	-15	-13	-1	8	-26
Cc1cc(C(=O)COC(=O)c2ccc(CO)cc2)c(C)n1CC1COc2ccccc2O1 (centres undefined)	50*	2	23	6	-7
CC(C)Cc1ccc(-c2cc3nc(NCCc4ccc(S(N)(=O)=O)cc4)ccn3n2)cc1	67*	/	23	/	/
CCOc1cc(C(=S)N2CCCC2)ccc1OCC(=O)Nc1c(C)cc(C)cc1C	-27	-21	2	66*	15
CN(C)c1ccc(Nc2ccc([N+](=O)[O-])cn2)cc1	-13	4	-4	43*	-13
Cn1c(N)c(C(=O)COC(=O)Cc2ccc(F)cc2)c(=O)n(C)c1=O	-7	/	3	/	/
CCCCNc1c(-c2ccc(OC)c(SC3CCCCC3)c2)nc2ccc(C)cn12	85*	98*	26	32*	90*
Cc1cccc(NC(=O)C2CCCCN2S(=O)(=O)c2ccccc2)c1C (centres undefined)	-7	-16	1	33*	5
CS(=O)(=O)c1ccc(C(=O)Nc2cc(S(C)(=O)=O)ccc2Cl)cc1	4	-8	5	17	-2
COc1cc(CN2C[C@@H](CO)O[C@@H](n3cnc4c(Nc5ccccc5)ncnc43)C2)cc(OC)c1OC	60*	/	15	/	/
CC(C)c1cccc(-c2csc(C(O)c3cccc(Cl)c3)n2)c1 (centres undefined)	29	/	1	/	/
COc1ccc(-n2c(O)c(/C=N/NS(=O)(=O)c3ccc(C)cc3)c3ccccc3c2=O)cc1OC	42	2	21	10	-1
SMILES	TAAR1 antagonist	CHO parental Ca	TAAR1 agonist	OX1R antag-1	OX1R antag-2
CN(Cc1cccs1)C(=O)Cn1cnc2cc([N+](=O)[O-])ccc2c1=O	3	-2	6	40*	-17
O=C(NCC(c1ccco1)N1CCCCC1)c1ccc2c(c1)S(=O)(=O)c1ccccc1C2=O (centres undefined)	-3	-28	1	63*	-44
COC(=O)c1ccc(/C(O)=C(\C#N)c2nc3ccccc3s2)cc1	-1	7	12	50	-11
COc1ccc(C)cc1Nc1n[n+](-c2ccccc2)c(-c2c(Cl)cccc2Cl)s1	-1	38*	29	44	2
COc1ccc(CCNC(=O)CNS(=O)(=O)c2ccc(Br)s2)cc1OC	20	-10	1	10	-18
Cn1c2ccccc2c2cc(/C=N/NC(=O)c3cc(O)cc(O)c3)ccc21	-24	-8	1	74*	14
Cc1c(Br)c(O)c(Br)c(O)c1/C=N/n1c(-c2ccccc2)n[nH]c1=S	/	-9	/	44*	-14
CC(NC(=O)C1CCN(Cc2ccc(Oc3ccccc3)cc2)CC1)c1cccc2ccccc12 (centres undefined)	49*	/	25	/	/
O=C(NCCCN1CCOCC1)c1sc2cc(Cl)ccc2c1Cl	7	-1	7	9	-35
CCc1ccc(C(=O)Cn2cnc3cc([N+](=O)[O-])ccc3c2=O)cc1	5	-8	0	29	-16
Cc1cc(NC(=O)c2ccc([N+](=O)[O-])cc2)n(CCC#N)n1	-1	9	-1	46*	-4
CCOc1ccc(CC(=O)Nc2sc(Cc3ccccc3)c(C)c2C(N)=O)cc1OCC	-10	-5	0	57*	-4
O=C(Nc1ccc2c(c1)C(=O)NC2=O)c1cc(Cl)ccc1Cl	19	-6	3	12	-3
O=c1c(-c2ccco2)nc2ccccc2n1C(c1ccccn1)c1nc2ccccc2[nH]1 (centres undefined)	-14	/	-1	/	/
S=C(Nc1ccccc1)NC1CCN(Cc2ccccc2)CC1	-7	-12	6	6	-10
Cc1ccc(C(=O)Sc2cccccc2=O)cc1	45	54*	12	8	53*
O=C(CCCSc1nc2ccccc2[nH]1)N1CCN(c2ccc([N+](=O)[O-])cc2)CC1	1	50*	-1	36	59*
CCOc1ccccc1CNS(=O)(=O)c1ccc(-c2cnc(C3CC3)o2)cc1	58*	33*	4	45	24
COc1ccc(C#Cc2cccc(-c3nc(C(=O)N4CCN(C)CC4)cc4c3[C@H](CCO)N(S(=O)C(C)(C)C)C4)c2)cc1OC (some centres undefined)	-1	/	0	/	/
CCN(CC)c1ccc(-c2sc(Nc3ccccc3)n[n+]2-c2ccc(F)cc2)cc1	24	-11	49*	15	-11
Cn1c(SCC(=O)N2CCc3ccccc3C2)nnc1-c1ccncc1	2	-12	6	3	-8
FC(F)(F)c1nc(NCc2cccnc2)c2ccccc2n1	7	-5	1	33	-24
Cc1nc(C(=O)Nc2ccccc2Cl)cc2c1[nH]c1ccccc12	8	5	5	23	7

Screens as filed in PubChem BioAssay.
